Article PMC12583737 (Nature Communications, 2025)

Assays:
V5-tagged FBXO22 = experiment: Cellular thermal stability shift assay; format: binding; conditions: lysates of HCC515 expressing V5-tagged FBXO22
How it was run: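 It got 10 µM neddylation inhibitor for 10 min, then compound or DMSO for 30 min at room temperature. Aliquots were heated 3 min across 38–71 °C in 3-degree steps and cleared at 20,000 g. Soluble V5-FBXO22 was read by anti-V5 immunoblot.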

[1] = test system: SMARCA2-nanoLuc and FBXO22-HaloTag; experiment: SMARCA2/FBXO22 NanoBRET ternary complex assay in FBXO22 knockout HCC515 cells; format: cell-based; conditions: FBXO22 knockout HCC515, overnight, 10 µM MLN4924
How it was run: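 FBXO22-knockout HCC515 cells were transiently co-transfected with SMARCA2-NanoLuc and FBXO22-HaloTag at a 1:20 ratio (FuGENE HD). They were replated next day at 25,000 per well with or without HaloTag 618 ligand and left overnight. Cells were pretreated 1 h with 10 µM MLN4924, which was kept throughout, then dosed with test compound or a control PROTAC for 24 h. Emissions at 460/618 nm were read 10 min after substrate. Ratio ×1000 gave mBU, with the no-ligand value subtracted. Mean ± sd, n = 2–6.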

| Compound | thermal stability of FBXO22 (V5-tagged FBXO22) | BRET signal (ternary complex SMARCA2/FBXO22) [1] |
| --- | --- | --- |
| Nc1nnc(-c2ccccc2O)cc1N1CC2CCC(C1)N2c1ccnc(F)c1 [Compound 7] | not observed |  |
| Cc1ncsc1-c1ccc([C@H](C)NC(=O)[C@@H]2C[C@@H](O)CN2C(=O)[C@@H](c2cc(N3CCC(CN4CCC(OC5CC(Oc6cc(N7C8CCC7CN(c7cc(-c9ccccc9O)nnc7N)C8)ccn6)C5)CC4)CC3)no2)C(C)C)cc1 (some centres unmarked) [Compound A947] |  | not observed |
